Experimental data as given in ChEMBL document CHEMBL1212785, “In vitro potency of CXA-101, a novel cephalosporin, against Pseudomonas aeruginosa displaying various resistance phenotypes, including multidrug resistance” (2010).
≈ marks a conversion by molar mass, not a printed value.

Columns and labels:
Type in all cases: functional
[1] = system: Pseudomonas aeruginosa; experiment: Antimicrobial activity against drug resistant Pseudomonas aeruginosa isolates by broth microdilution method
Procedure, shortened: (§1)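 Nonduplicate, nonurine, drug-resistant clinical isolates collected from 40 US hospitals, October 2005 to March 2008. MICs determined by CLSI reference broth microdilution. The cephalosporin was tested alone and with tazobactam fixed at 4 μg/ml. Comparators were tested by the same method. P. aeruginosa ATCC 27853 served as quality control, with ranges of 0.25 to 1 μg/ml for both regimens.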

[2] = system: Pseudomonas aeruginosa; experiment: Antimicrobial activity against multidrug resistant Pseudomonas aeruginosa isolates by broth microdilution method; procedure, shortened: as §1
[3] = system: Pseudomonas aeruginosa; experiment: Antimicrobial activity against imipenem resistant Pseudomonas aeruginosa isolates by broth microdilution method; procedure, shortened: as §1
[4] = system: Pseudomonas aeruginosa; experiment: Antimicrobial activity against Ceftazidime resistant Pseudomonas aeruginosa isolates by broth microdilution method; procedure, shortened: as §1
[5] = system: Pseudomonas aeruginosa; experiment: Antimicrobial activity against piperacillin-tazobactam resistant Pseudomonas aeruginosa isolates by broth microdilution method; procedure, shortened: as §1
[6] = system: Pseudomonas aeruginosa; experiment: Antimicrobial activity against tobramycin resistant Pseudomonas aeruginosa isolates by broth microdilution method; procedure, shortened: as §1

| SMILES | MIC50 [1] | MIC90 [1] | MIC50 [2] | MIC90 [2] | MIC50 [3] | MIC90 [3] | MIC50 [4] | MIC90 [4] | MIC50 [5] | MIC90 [5] | MIC50 [6] | MIC90 [6] | MIC [3] |
| --- | --- | --- | --- | --- | --- | --- | --- | --- | --- | --- | --- | --- | --- |
| CO/N=C(\C(=O)N[C@@H]1C(=O)N2C(C(=O)[O-])=C(C[N+]3(C)CCCC3)CS[C@H]12)c1csc(N)n1 [CEFEPIME] | 16 µg/mL (≈ 33.3 µM) | 64 µg/mL (≈ 133 µM) | 16 µg/mL (≈ 33.3 µM) | 64 µg/mL (≈ 133 µM) | 8 µg/mL (≈ 16.6 µM) | 32 µg/mL (≈ 66.6 µM) | 256 µg/mL (≈ 533 µM) | 256 µg/mL (≈ 533 µM) | 16 µg/mL | 32 µg/mL | – | – | – |
| CC(C)(O/N=C(\C(=O)N[C@@H]1C(=O)N2C(C(=O)[O-])=C(C[n+]3ccccc3)CS[C@H]12)c1csc(N)n1)C(=O)O [CEFTAZIDIME] | 16 µg/mL (≈ 29.3 µM) | 128 µg/mL (≈ 234 µM) | 64 µg/mL (≈ 117 µM) | 256 µg/mL (≈ 468 µM) | 16 µg/mL (≈ 29.3 µM) | 128 µg/mL (≈ 234 µM) | 16 µg/mL (≈ 29.3 µM) | 64 µg/mL (≈ 117 µM) | 32 µg/mL | 128 µg/mL | – | – | – |
| Cn1c(N)c(NC(=O)NCCN)c[n+]1CC1=C(C(=O)O)N2C(=O)[C@@H](NC(=O)/C(=N\OC(C)(C)C(=O)[O-])c3nsc(N)n3)[C@H]2SC1 [CEFTOLOZANE] | 2 µg/mL (≈ 3 µM) | 2 µg/mL (≈ 3 µM) | 2 µg/mL (≈ 3 µM) | > 64 µg/mL | 2 µg/mL (≈ 3 µM) | 8 µg/mL (≈ 12 µM) | 4 µg/mL (≈ 6 µM) | 16 µg/mL (≈ 24 µM) | 2 µg/mL | 8 µg/mL | 2 µg/mL (≈ 3 µM) | 64 µg/mL (≈ 96 µM) | – |
| O=C(O)c1cn(C2CC2)c2cc(N3CCNCC3)c(F)cc2c1=O [CIPROFLOXACIN] | – | – | 32 µg/mL (≈ 96.6 µM) | 64 µg/mL (≈ 193 µM) | 8 µg/mL (≈ 24.1 µM) | 64 µg/mL (≈ 193 µM) | 2 µg/mL (≈ 6.04 µM) | 32 µg/mL (≈ 96.6 µM) | 1 µg/mL | 32 µg/mL | 32 µg/mL (≈ 96.6 µM) | 128 µg/mL (≈ 386 µM) | – |
| C[C@@H](O)[C@H]1C(=O)N2C(C(=O)O)=C(SCCNC=N)C[C@H]12 [IMIPENEM ANHYDROUS] | 8 µg/mL (≈ 26.7 µM) | 32 µg/mL (≈ 107 µM) | 16 µg/mL (≈ 53.4 µM) | 128 µg/mL (≈ 428 µM) | 16 µg/mL (≈ 53.4 µM) | 32 µg/mL (≈ 107 µM) | 64 µg/mL (≈ 214 µM) | 256 µg/mL (≈ 855 µM) | 64 µg/mL | 256 µg/mL | 128 µg/mL (≈ 428 µM) | 256 µg/mL (≈ 855 µM) | 16 µg/mL (≈ 53.4 µM) |
| C[C@H]1COc2c(N3CCN(C)CC3)c(F)cc3c(=O)c(C(=O)O)cn1c23.C[C@H]1COc2c(N3CCN(C)CC3)c(F)cc3c(=O)c(C(=O)O)cn1c23.O [LEVOFLOXACIN] | 8 µg/mL | 64 µg/mL | 32 µg/mL | 128 µg/mL | 16 µg/mL | 64 µg/mL | 4 µg/mL | 64 µg/mL | 4 µg/mL | 64 µg/mL | 32 µg/mL | 128 µg/mL | – |
| C[C@@H](O)[C@H]1C(=O)N2C(C(=O)O)=C(S[C@@H]3CN[C@H](C(=O)N(C)C)C3)[C@H](C)[C@H]12 [MEROPENEM] | 8 µg/mL (≈ 20.9 µM) | 32 µg/mL (≈ 83.4 µM) | 16 µg/mL (≈ 41.7 µM) | 128 µg/mL (≈ 334 µM) | 16 µg/mL (≈ 41.7 µM) | 32 µg/mL (≈ 83.4 µM) | 4 µg/mL (≈ 10.4 µM) | 32 µg/mL (≈ 83.4 µM) | 2 µg/mL | 32 µg/mL | 16 µg/mL (≈ 41.7 µM) | 128 µg/mL (≈ 334 µM) | – |
| NC[C@H]1O[C@H](O[C@H]2[C@H](O)[C@@H](O[C@H]3O[C@H](CO)[C@@H](O)[C@H](N)[C@H]3O)[C@H](N)C[C@@H]2N)[C@H](N)C[C@@H]1O [TOBRAMYCIN] | 2 µg/mL (≈ 4.28 µM) | 128 µg/mL (≈ 274 µM) | 128 µg/mL (≈ 274 µM) | 256 µg/mL (≈ 548 µM) | 1 µg/mL (≈ 2.14 µM) | 64 µg/mL (≈ 137 µM) | 1 µg/mL (≈ 2.14 µM) | 4 µg/mL (≈ 8.56 µM) | 1 µg/mL | 4 µg/mL | 32 µg/mL (≈ 68.4 µM) | 128 µg/mL (≈ 274 µM) | – |
